# Hits are enriched below; roughly 3.1% of the tested compounds scored in any of these assays.
# aDG glyco act: alpha-DG glycosylation activation | Pro5-aDG cells, alpha-DG glycosylation AlphaScreen (IIH6); 0% Pro5, 100% B10-LARGE cell signal | activation, % at 10 µM | 360,000 tested, 0.22% active | AID 624168;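 active = activation of at least 8% versus controls, or a plate z-score of at least 8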;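 also: Pro5 are CHO cells carrying HIG-tagged alpha-DG that lacks glycosylation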
# ADAM10 inh: ADAM10 inhibition, QFRET primary screen; recombinant ADAM10, EDANS/DABCYL FRET peptide cleavage, 3 h; inhibition, % at 7 µM; 370,000 tested, 0.62% active;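 active = inhibition above a per-campaign cutoff equal to the mean of compounds falling between control-based bounds plus 3 SD, cut at about 20% in these data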;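 also: 0% = DMSO wells while the 100% control is not disclosed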
# Target sequence (O14672 214-748 limits assumed): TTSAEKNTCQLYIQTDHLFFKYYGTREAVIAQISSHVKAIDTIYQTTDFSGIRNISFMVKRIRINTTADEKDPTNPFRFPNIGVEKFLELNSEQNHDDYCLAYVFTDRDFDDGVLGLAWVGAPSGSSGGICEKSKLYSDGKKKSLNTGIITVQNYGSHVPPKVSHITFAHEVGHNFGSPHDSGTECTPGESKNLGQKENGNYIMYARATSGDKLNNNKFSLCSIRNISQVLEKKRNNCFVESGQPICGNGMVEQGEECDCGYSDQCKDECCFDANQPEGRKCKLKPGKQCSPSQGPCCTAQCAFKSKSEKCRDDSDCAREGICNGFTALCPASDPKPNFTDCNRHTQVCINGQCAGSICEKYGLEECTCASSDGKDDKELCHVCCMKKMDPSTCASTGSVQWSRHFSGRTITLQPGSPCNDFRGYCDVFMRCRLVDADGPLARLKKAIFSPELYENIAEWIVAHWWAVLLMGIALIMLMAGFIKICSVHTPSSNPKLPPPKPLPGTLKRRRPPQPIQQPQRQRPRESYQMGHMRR
# ADAM17 inh: inhibitors of human ADAM17; P78536; recombinant ADAM17, EDANS/DABCYL FRET peptide cleavage; inhibition, % at 6.95 µM; 370,000 tested, 0.83% active; AID 720648;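 active = inhibition above the mean of compounds lying between control limits plus 3 SD, set per campaign, cut at about 8.5% in these data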;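 also: 0% = DMSO-only wells as the low control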
# MPTP inh: permeability transition pore inhibition | inhibition, % at 10 µM | 360,000 tested, 1.4% active | isolated mouse mitochondria, Ca2+ swelling absorbance, 30 min | AID 602449;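 active = inhibition of 50% or more, scaled per plate between neutral and stimulator controls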;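 also: 0% = DMSO wells given calcium and 100% = 1 mM EGTA wells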
# Lipid droplet: modulators of hepatic lipid droplet formation; AML12 mouse hepatocytes, oleate lipid droplets, BODIPY imaging; inhibition, % at 6.5 µM; 240,000 tested, 0.4% active; AID 1656;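 active = lipid droplet intensity inhibited by at least 50%, with more than 500 cells counted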
#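 Test system: AML12 hepatocytes (mouse); reagent: oleate loading, 100 µM; dosing: one dose, 6.5 µM compound; incubation: overnight exposure; signal: fluorescence imaging, 20x objective, two fields per well; read-out basis: % inhibition of corrected integrated BODIPY droplet signal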
# V-ATPase pHluor: alters yeast V-ATPase proton transport; S. cerevisiae, pHLuorin cytosolic pH fluorescence; response, % at 10 µM; 350,000 tested, 0.37% active; AID 504577; in the data active = response mostly above about 7.3%, no sharp cut-off; inactive = mostly below about 5.4%; also: actives read high
# Rh123 counter: membrane potential counter-screen of mitochondrial pore inhibitors | shares compounds with MPTP inh | inhibition, % at 10 µM | AID 624504 | 5,000 tested, 78% active | isolated mitochondria, Rhodamine 123 fluorescence; in the data active = inhibition above about 22%;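 also: 0% = DMSO vehicle and 100% = positive control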
# MPTP abs DR: dose response confirmation of mitochondrial permeability transition pore inhibitors; 780 tested, 58% active; IC50, µM; shares compounds with MPTP inh; isolated mitochondria swelling, absorbance; in the data active = IC50 below about 20 µM
# MPTP cs DR: active in counter-screen for permeability transition pore inhibitors | shares compounds with MPTP inh | isolated mitochondria counterscreen, fluorescence read-out | IC50, µM | 780 tested, 49% active | AID 651564; in the data active = IC50 below about 80 µM
# aDG glyco conf: alpha-DG glycosylation activation, confirmation. shares compounds with aDG glyco act. Pro5-aDG cells, IIH6 AlphaLISA; scaled to LARGE-overexpressing B10 cells as 100%. activation, % at 10 µM (by protocol). 600 tested, 17% active;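 active = activation of at least 7% in one or more replicates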;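 also: cells exposed to compound for two days before detection; 0% = DMSO-treated Pro5 cells and 100% = DMSO-treated B10-LARGE cells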
# ADAM10 confirm: human ADAM10 inhibition, confirmation. shares compounds with ADAM10 inh. ADAM10 QFRET peptide cleavage, EDANS fluorescence. inhibition, % at 6.95 µM. 2,100 tested, 1% active;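 active = inhibition above about 20% chosen separately for each screening run, limit read from the data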;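 also: 0% = DMSO wells and 100% = marimastat wells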
# ADAM17 ctr: inhibits human ADAM17 in ADAM10 exosite counter-screen | shares compounds with ADAM10 inh | ADAM17 QFRET peptide cleavage, EDANS fluorescence | inhibition, % at 6.95 µM | 2,100 tested, 0.5% active;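 active = mean triplicate inhibition above the solvent-only control wells' mean plus 3 SD, cut at about 12% in these data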;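 also: 0% = DMSO wells and 100% = marimastat wells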
# ADAM10 ctr: counter-screen for ADAM17 exosite inhibitors: inhibitors of human ADAM10 | shares compounds with ADAM17 inh | recombinant ADAM10, EDANS/DABCYL FRET peptide cleavage, 3 h | inhibition, % at 6.95 µM | 2,900 tested, 47% active | AID 743256;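 active = mean inhibition over the triplicate runs exceeds the activity threshold set in the earlier primary screen, cut at about 20% in these data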;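 also: 0% = DMSO wells and 100% = marimastat wells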
# ADAM17 confirm: human ADAM17 inhibition, confirmation; shares compounds with ADAM17 inh; recombinant ADAM17, EDANS/DABCYL QFRET peptide cleavage; inhibition, % at 6.95 µM; 2,900 tested, 65% active;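 active = mean inhibition across replicates above the hit cutoff set in the primary screen, cut at about 8.5% in these data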;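 also: 0% = DMSO wells and 100% = marimastat wells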
# The depositor's hits bear a star; i = inactive; · = no result given.
SMILES,aDG glyco act,ADAM10 inh,ADAM17 inh,MPTP inh,Lipid droplet,V-ATPase pHluor,Rh123 counter,others
CN1CCC(O)(c2ccccc2)C2CCCC21 (stereo not given),0,6,-3,-2,4,3,·,
O=C1C2CCCN2C(c2ccc(Cl)c(Cl)c2)N1c1ccccn1 (stereo not given),7.0*,-10,-7,0,-9,2,·,aDG glyco conf=0
CC(=O)c1cn(Cc2ccccc2F)c2ccccc12,1,1,4,73*,·,1,70*,
COc1cc(O)c2c(c1)/C=C/C[C@H](O)[C@H](O)[C@@H](O)/C=C/C[C@H](C)OC2=O,·,-17,-4,·,·,·,·,
N#CC1c2ccccc2-n2nncc2CN1C(=O)c1ccc([N+](=O)[O-])o1 (stereo not given),·,-1,0,·,·,·,·,
O=C1NC(=O)N(c2cccc(Cl)c2)C(=O)/C1=C\c1ccc(Sc2nc3ccccc3[nH]2)o1,0,-10,-1,40,2,3,·,
CCOC(=O)[C@@H]1[C@H]2COc3ccc(Br)cc3[C@@H]2N2C(=O)N(c3cccc(C)c3)C(=O)[C@]12C,0,20*,4,1,-8,-5,·,ADAM10 confirm=4;ADAM17 ctr=1
N#CCC[C@H]1CC[C@]2(CCCN(Cc3ccccn3)C2)O1,·,0,1,·,·,·,·,
CCc1nc2ccc(Br)cc2c(=O)n1-c1ccccc1C(F)(F)F,0,12,-1,2,·,2,·,
N#CC1c2ccccc2-n2nncc2CN1C(=O)c1cccnc1 (stereo not given),·,-3,-5,·,·,·,·,
COc1ccc(N2C(=O)NC(=O)/C(=C\c3ccc([N+](=O)[O-])s3)C2=O)cc1,0,-2,4,56*,-10,102*,-13,
CN1C2(C)c3ccccc3C1(c1ccccc1)c1ccccc12,·,-2,-3,·,·,·,·,
O=C(Nc1nccs1)C(Cl)(Cl)Cl,0,-1,2,-3,4,-1,·,
O=C(CNC(=O)OCc1ccccc1)NCC(=O)Nc1ccc(Br)cc1C(=O)c1ccccc1,0,-9,-3,-1,-6,1,·,
COc1ccc2nc(-c3ccc(CN4CCC(n5nnc6ccccc65)CC4)cc3)c(-c3ccccc3)nc2c1,·,-190,-41,·,·,·,·,
CCN1C(=O)/C(=C/c2ccc(N(CC)CC)cc2OC)C(=O)NC1=S,0,12,2,66*,23,-4,-13,
O=[N+]([O-])c1c(Cl)c(Cl)c(Cl)c(Cl)c1Cl,0,-6,-1,-2,·,1,·,
CN1CCC(O)(c2ccccc2)C(C(=O)c2ccccc2)C1 (stereo not given),0,-4,-6,55*,·,7,2,MPTP abs DR=i;MPTP cs DR=>80
CC[C@H](C)[C@@H]1OC(=O)[C@H](C(C)C)N(C)C(=O)[C@H](C(C)C)NC(=O)[C@@H](C)[C@@H](CCCC#CBr)OC(=O)[C@H](C(C)C)N(C)C(=O)C2CCCN2C1=O (stereo not given in full),·,0,-7,·,·,·,·,
COC(=O)C(O)(c1ccc(NC(=S)NC(=O)c2ccc(Cl)cc2Cl)c(C)c1)C(F)(F)F (stereo not given),1,23*,11*,86*,12,-2,86*,ADAM10 confirm=8;ADAM17 ctr=2;ADAM10 ctr=35*;ADAM17 confirm=18*
Oc1cc(Cl)ccc1Oc1ccc(Cl)cc1Cl,0,1,7,92*,·,1,99*,
CCCc1nc2ccc(Br)cc2c(=O)n1-c1ccc([N+](=O)[O-])c(C(F)(F)F)c1,0,-3,0,94*,-28,-1,79*,
C=CCn1c(O)c(C(CC)=Nc2ccc(N(CC)CC)cc2)c(=O)[nH]c1=O,2,-5,-1,75*,·,2,29*,
O=C(NCCN1CCC2(CC1)C(=O)NCN2c1ccccc1)c1ccc(OC(F)(F)F)cc1,·,-15,-8,·,·,·,·,
CC(=O)c1cn(Cc2ccccc2C#N)c2ccccc12,7.5*,0,-2,77*,-8,-1,90*,
SMILES,aDG glyco act,ADAM10 inh,ADAM17 inh,MPTP inh,Lipid droplet,V-ATPase pHluor,Rh123 counter,others
CN1C(=O)C(=Cc2ccccc2OCc2ccccc2Cl)C(=O)N(C)C1=O,0,0,1,61*,1,3,44*,
CCOC(=O)C(O)(c1ccc(NC(=S)NC(=O)c2ccc(Cl)cc2Cl)c(C)c1)C(F)(F)F (stereo not given),4,29*,15*,87*,8,12,90*,ADAM10 ctr=47*;ADAM17 confirm=23*
O=C1NCN(c2ccccc2)C12CCN(C(c1cc3ccccc3o1)c1nnnn1C1CCCCC1)CC2 (stereo not given),8.4*,-3,-1,5,·,·,·,aDG glyco conf=0
OC1CN2CCCC(O)C2C1O (stereo not given),·,-6,2,·,·,·,·,
Cc1ccccc1N1C(=O)NC(=O)/C(=C\c2ccc3c(c2)CCCN3Cc2ccccc2)C1=O,0,-23,-5,37,16,0,·,
O=C(NCCN1CCC2(CC1)C(=O)NCN2c1ccccc1)c1ccc(Cl)c(Cl)c1,·,2,-1,·,·,·,·,
O=C1NC(=S)NC(=O)C1=Cc1ccc2c(c1)CCN2CCCCl,0,·,·,60*,-2,0,-14,
CN1CCN(c2nc([N+](=O)[O-])nn2C)CC1,25*,1,0,0,5,1,·,aDG glyco conf=2
S=P(c1ccccc1)(c1ccccc1)c1cnc2ccccn12,·,7,2,·,·,·,·,
O=C(CN1CCOCC1)c1cccc2ccccc12,0,2,-1,-2,4,0,·,
COC(=O)C1=C(c2cccc(OCc3ccccc3)c2)C[C@@H]2CC[C@H]1N2C(=O)NCc1cccc(OC)c1,1,14,7,-2,·,0,·,
CCC(=NCCc1c[nH]c2ccccc12)c1c(O)n(C)c(=O)n(C)c1=O,5.0*,4,-1,70*,-71,6,59*,aDG glyco conf=0
